ChEMBL document CHEMBL1212820, “Novel hinge binder improves activity and pharmacokinetic properties of BRAF inhibitors” (J Med Chem, 2010)

Assays:
[1] = target: T1, Serine/threonine-protein kinase B-raf (Homo sapiens, UniProt P15056, V600E); test: Inhibition of B-Raf V600E mutant
Summary of the method: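 Enzymatic IC50 determined in vitro against purified V600E BRAF.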

[2] = target: T1, Serine/threonine-protein kinase B-raf; test: Inhibition of BRAF V600E mutant-mediated ERK phosphorylation in human WM266.4 cells; assay type: cell-based
Summary of the method: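 Cellular IC50 for inhibition of phosphoERK formation.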

[3] = Growth inhibition of human WM266.4 cells expressing BRAF V600E mutant after 5 days by SRB assay; assay type: functional; conditions: WM 266-4, 120 h
Summary of the method: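 Antiproliferative SRB assay in WM266.4 (BRAF mutant), WM1361 (NRAS mutant) and D24 (BRAF/NRAS wild-type) melanoma cells, with GI50 derived from the assay.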

T1 sequence (P15056 2-766 V600E limits assumed): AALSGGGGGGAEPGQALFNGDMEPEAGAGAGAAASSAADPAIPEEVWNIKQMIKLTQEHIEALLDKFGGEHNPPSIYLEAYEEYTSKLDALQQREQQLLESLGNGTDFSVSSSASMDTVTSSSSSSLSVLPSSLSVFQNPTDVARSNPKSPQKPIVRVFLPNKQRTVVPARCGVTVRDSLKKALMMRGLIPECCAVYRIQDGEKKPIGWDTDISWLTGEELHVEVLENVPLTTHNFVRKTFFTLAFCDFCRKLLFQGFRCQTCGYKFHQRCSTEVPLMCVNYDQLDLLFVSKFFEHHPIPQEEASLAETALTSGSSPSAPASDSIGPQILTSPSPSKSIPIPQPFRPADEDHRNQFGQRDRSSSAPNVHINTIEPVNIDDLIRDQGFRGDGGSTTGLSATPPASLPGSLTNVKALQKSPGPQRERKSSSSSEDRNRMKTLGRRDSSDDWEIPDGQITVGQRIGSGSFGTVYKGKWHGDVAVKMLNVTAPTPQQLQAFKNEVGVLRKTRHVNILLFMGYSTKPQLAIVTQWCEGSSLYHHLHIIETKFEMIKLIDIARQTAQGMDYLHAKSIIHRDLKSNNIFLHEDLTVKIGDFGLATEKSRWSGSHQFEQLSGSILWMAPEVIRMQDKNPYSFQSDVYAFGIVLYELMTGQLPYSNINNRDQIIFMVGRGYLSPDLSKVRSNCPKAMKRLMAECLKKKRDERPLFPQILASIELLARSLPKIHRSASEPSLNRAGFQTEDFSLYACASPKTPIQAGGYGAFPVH

Row | Structure (SMILES) | IC50 [1] [nM] | IC50 [2] [nM] | GI50 [3] [nM]
1 | Cc1ccc(-n2nc(C(C)(C)C)cc2NC(=O)Nc2ccc(Oc3ccnc4[nH]c(=O)c(N)nc34)cc2F)cc1 | 320 | 11 | 8
2 | Cc1ccc(-n2nc(C(C)(C)C)cc2NC(=O)Nc2ccc(Oc3ccnc4[nH]c(=O)c(C)nc34)c3ccccc23)cc1 | 99 | 5 | 75
3 | O=C1CNc2nccc(Oc3ccc(NC(=O)Nc4cc(C(F)(F)F)ccc4F)cc3)c2N1 | 54 | 3500 | 1690
4 | Cc1ccc(-n2nc(C(C)(C)C)cc2NC(=O)Nc2ccc(Oc3ccnc4c3NCC(=O)N4)cc2F)cc1 | 51 | 11 | 34
5 | O=C(Nc1ccc(Oc2ccnc3[nH]cnc23)cc1F)Nc1cc(C(F)(F)F)ccc1F | 42 | 8500 | 4850
6 | Cc1ccc(-n2nc(C(C)(C)C)cc2NC(=O)Nc2ccc(Oc3ccnc4[nH]nnc34)cc2F)cc1 | 1370 | 3100 | 1980
7 | CSc1cc(Oc2ccnc3[nH]c(=O)c(=O)[nH]c23)ccc1NC(=O)Nc1ccc(Cl)c(C(F)(F)F)c1 | 3 | 590 | 220
8 | O=C(Nc1ccc(Cl)c(C(F)(F)F)c1)Nc1ccc(Oc2ccnc3ncc(=O)[nH]c23)cc1F | 59 | 16000 | 3900
9 | Cc1nc2nccc(Oc3ccc(NC(=O)Nc4cc(C(C)(C)C)nn4-c4ccccc4)c(F)c3)c2[nH]c1=O | 8500 | 390 | 430
10 | O=C(Nc1cccc(Oc2ccnc3[nH]c(=O)cnc23)c1)c1cccc(OC(F)(F)F)c1 | 21 | 4000 | 9900
11 | CSc1cc(Oc2ccnc3[nH]c(=O)c(C)nc23)ccc1NC(=O)Nc1cc(C(C)(C)C)nn1-c1ccccc1 | 20 | 3 | 4
12 | O=C(Nc1ccc(Oc2ccnc3[nH]c(=O)cnc23)cc1F)Nc1cc(C(F)(F)F)ccc1F | 4 | 780 | 1300
13 | Cc1ccc(-n2nc(C(C)(C)C)cc2NC(=O)Nc2ccc(Oc3ccnc4[nH]c(=O)[nH]c34)cc2F)cc1 | – | – | 46
14 | CSc1cc(Oc2ccnc3[nH]c(=O)cnc23)ccc1NC(=O)Nc1cc(C(F)(F)F)ccc1F | 4 | 195 | 96
15 | CC(C)(C)c1cc(NC(=O)Nc2ccc(Oc3ccnc4nc(N)c(=O)[nH]c34)c3ccccc23)n(-c2ccccc2)n1 | 405 | 36 | 18
16 | CC(C)(C)c1cccc(C(=O)Nc2cccc(Oc3ccnc4[nH]c(=O)cnc34)c2)c1 | 7 | 850 | 1700
17 | CSc1cc(Oc2ccnc3[nH]c(=O)c(C)nc23)ccc1NC(=O)Nc1cc(C(C)(C)C)nn1-c1ccc(C)cc1 | 24 | 6 | 3
18 | CN(C)c1cnc2c(Oc3ccc(NC(=O)Nc4cc(C(F)(F)F)ccc4F)c(F)c3)ccnc2n1 | 220 | 20000 | 55000
19 | CC(C)(C)c1cc(NC(=O)Nc2ccc(Oc3ccnc4ncc(=O)[nH]c34)c3ccccc23)n(-c2ccccc2)n1 | 264 | 48 | 73
20 | Nc1nc2nccc(Oc3ccc(NC(=O)Nc4cc(C(F)(F)F)ccc4F)c(F)c3)c2[nH]c1=O | 168 | 9900 | 6500
21 | CN(C)Cc1nc2c(Oc3ccc(NC(=O)Nc4cc(C(F)(F)F)ccc4F)c(F)c3)ccnc2[nH]1 | 730 | > 10000 | 1400
22 | Cc1ccc(-n2nc(C(C)(C)C)cc2NC(=O)Nc2ccc(Oc3ccnc4nc(N)c(=O)[nH]c34)cc2F)cc1 | 222 | 70 | 128
23 | Cn1nc(C(C)(C)C)cc1NC(=O)Nc1ccc(Oc2ccnc3[nH]c(=O)cnc23)cc1F | 17 | 620 | 760
24 | O=C(Nc1cccc(Oc2ccnc3ncc(=O)[nH]c23)c1)c1cccc(OC(F)(F)F)c1 | 306 | 37000 | 6800
25 | CSc1cc(Oc2ccnc3ncc(=O)[nH]c23)ccc1NC(=O)Nc1cc(C(C)(C)C)nn1-c1ccccc1 | 450 | 101 | 27
26 | Cc1ccc(-n2nc(C(C)(C)C)cc2NC(=O)Nc2ccc(Oc3ccnc4ncc(=O)[nH]c34)cc2)cc1 | 2290 | 634 | 670
27 | CSc1cc(Oc2ccnc3ncc(=O)[nH]c23)ccc1NC(=O)Nc1cc(C(F)(F)F)ccc1F | 246 | 6600 | 5000
28 | CSc1cc(Oc2ccnc3[nH]c(=O)[nH]c23)ccc1NC(=O)Nc1cc(C(C)(C)C)nn1-c1ccc(C)cc1 | – | – | 16

Continued, in another order:

Row | IC50 [1] [nM] | IC50 [2] [nM] | Structure (SMILES) | GI50 [3] [nM]
29 | 10 | 1430 | Cc1nc2c(Oc3cccc(NC(=O)c4cccc(C(C)(C)C)c4)c3)ccnc2[nH]c1=O | 890
30 | 940 | 650 | CC(C)(C)c1cc(NC(=O)Nc2ccc(Oc3ccnc4ncc(=O)[nH]c34)cc2F)n(-c2ccccc2)n1 | 940
31 | 3 | 590 | Cc1nc2c(Oc3ccc(NC(=O)Nc4cc(C(F)(F)F)ccc4F)c(F)c3)ccnc2[nH]c1=O | 850
32 | 40 | 10000 | O=C(Nc1cccc(Oc2ccnc3[nH]c(=O)cnc23)c1)Nc1cc(C(F)(F)F)ccc1F | 10000
33 | 2 | 550 | CSc1cc(Oc2ccnc3[nH]c(=O)c(=O)[nH]c23)ccc1NC(=O)Nc1cc(C(F)(F)F)ccc1F | 190
34 | 1290 | > 100000 | O=C(Nc1ccc(Oc2ccnc3ncc(=O)[nH]c23)cc1)Nc1ccc(Cl)c(C(F)(F)F)c1 | 8800
35 | 97 | 3800 | O=C(Nc1ccc(Oc2ccnc3nc(N4CCOCC4)cnc23)cc1F)Nc1cc(C(F)(F)F)ccc1F | 1120
36 | 76 | 69000 | O=C(Nc1ccc(Oc2ccnc3ncc(=O)[nH]c23)cc1F)Nc1cc(C(F)(F)F)ccc1F | 1800
37 | 640 | 1700 | CC(C)(C)c1cc(NC(=O)Nc2cccc(Oc3ccnc4ncc(=O)[nH]c34)c2)n(-c2ccccc2)n1 | 1600
38 | 132 | 69 | Cc1ccc(-n2nc(C(C)(C)C)cc2NC(=O)Nc2cccc(Oc3ccnc4[nH]c(=O)c(C)nc34)c2)cc1 | 69
39 | 110 | 16000 | CN1CCN(c2cnc3c(Oc4ccc(NC(=O)Nc5cc(C(F)(F)F)ccc5F)c(F)c4)ccnc3n2)CC1 | 120
40 | 11 | 4890 | O=C(Nc1ccc(Oc2ccnc3[nH]c(=O)cnc23)cc1)Nc1ccc(Cl)c(C(F)(F)F)c1 | 9100
41 | 150 | 7 | Cc1ccc(-n2nc(C(C)(C)C)cc2NC(=O)Nc2ccc(Oc3ccnc4[nH]c(=O)c(N)nc34)c3ccccc23)cc1 | 77
42 | 25 | 6000 | CN(C)c1nc2c(Oc3ccc(NC(=O)Nc4cc(C(F)(F)F)ccc4F)c(F)c3)ccnc2[nH]1 | 116
43 | 5 | 49 | Nc1nc2c(Oc3ccc(NC(=O)Nc4cc(C(F)(F)F)ccc4F)c4ccccc34)ccnc2[nH]c1=O | 15
44 | 134 | > 10000 | O=C(Nc1cc(C(F)(F)F)ccc1F)Nc1ccc(Oc2ccnc3[nH]c(=O)c(C(F)(F)F)nc23)c2ccccc12 | > 10000
45 | 6 | 660 | O=C(Nc1ccc(Cl)c(C(F)(F)F)c1)Nc1ccc(Oc2ccnc3[nH]c(=O)cnc23)cc1F | 1300
46 | 870 | 5000 | CC(C)(C)c1cc(NC(=O)c2cccc(Oc3ccnc4[nH]c(=O)cnc34)c2)n(-c2ccccc2)n1 | 2000
47 | 69 | 24000 | O=C(Nc1ccc(Oc2ccnc3[nH]nnc23)cc1F)Nc1cc(C(F)(F)F)ccc1F | 39000
48 | 1290 | 4200 | O=C(Nc1ccc(Oc2ccnc3ncc(=O)[nH]c23)cc1)Nc1cc(C(F)(F)F)ccc1F | 4000
49 | 21 | 5200 | O=C(Nc1ccc(Oc2ccnc3[nH]c(=O)c(=O)[nH]c23)cc1)Nc1ccc(Cl)c(C(F)(F)F)c1 | 3190
50 | > 10000 | 280 | Cc1ccc(-n2nc(C(C)(C)C)cc2NC(=O)Nc2ccc(Oc3ccnc4nc(N5CCOCC5)cnc34)cc2F)cc1 | 235
51 | 4 | 187 | CSc1cc(Oc2ccnc3[nH]c(=O)cnc23)ccc1NC(=O)Nc1ccc(Cl)c(C(F)(F)F)c1 | 118
52 | 108 | 3400 | Cc1nc2nccc(Oc3ccc(NC(=O)Nc4cc(C(F)(F)F)ccc4F)c4ccccc34)c2[nH]c1=O | 8500
53 | 17000 | 176 | Cc1ccc(-n2nc(C(C)(C)C)cc2NC(=O)Nc2ccc(Oc3ccnc4nc(C)c(=O)[nH]c34)c3ccccc23)cc1 | 1500
54 | 4100 | 750 | CN1CCN(c2cnc3c(Oc4ccc(NC(=O)Nc5cc(C(C)(C)C)nn5-c5ccccc5)c(F)c4)ccnc3n2)CC1 | 417
55 | 34 | 3500 | CC(C)(C)c1cccc(C(=O)Nc2cccc(Oc3ccnc4ncc(=O)[nH]c34)c2)c1 | 2540
56 | 17 | 13000 | O=C(Nc1ccc(Oc2ccnc3[nH]c(S)nc23)cc1F)Nc1cc(C(F)(F)F)ccc1F | 970
57 | 107 | 45000 | CNc1cnc2c(Oc3ccc(NC(=O)Nc4cc(C(F)(F)F)ccc4F)c(F)c3)ccnc2n1 | 48000
58 | 1670 | 1700 | CN(C)c1nc2c(Oc3ccc(NC(=O)Nc4cc(C(C)(C)C)nn4-c4ccccc4)c(F)c3)ccnc2[nH]1 | 574
